ChEMBL document CHEMBL5705899 (Biochem J, 2014)
The source made the active and inactive calls.

Assays:
[1] = target: Mitogen-activated protein kinase 14 (Homo sapiens) (UniProt Q16539); test: Inhibition of recombinant human N-terminal GST-tagged P38alpha (1 to 360 residues) expressed in Escherichia coli assessed as remaining activity at 1 uM using MBP as substrate incubated for 30 mins in presence of [gamma-33P]ATP by filter binding method relative to control
[2] = target: Ephrin type-B receptor 3 (Homo sapiens) (UniProt P54753); test: Inhibition of recombinant human N-terminal His6-tagged EPHB3 (561 to 998 residues) expressed in Escherichia coli assessed as remaining activity at 1 uM using Poly(Glu, Tyr) as substrate incubated for 30 mins in presence of [gamma-33P]ATP by filter binding method relative to control
[3] = target: Tyrosine-protein kinase ZAP-70 (Homo sapiens) (UniProt P43403); test: Inhibition of recombinant human N-terminal His6-tagged ZAP70 (1 to 619 residues) expressed in baculovirus infected Sf21 cells assessed as remaining activity at 1 uM using Poly(Glu,Tyr) as substrate incubated for 30 mins in presence of [gamma-33P]ATP by filter binding method relative to control
[4] = target: MAP/microtubule affinity-regulating kinase 3 (Homo sapiens) (UniProt P27448); test: Inhibition of recombinant human N-terminal His6-tagged MARK3 (2 to 729 residues) expressed in baculovirus infected Sf21 cells assessed as remaining activity at 1 uM using CHKtide as substrate incubated for 30 mins in presence of [gamma-33P]ATP by filter binding method relative to control
[5] = target: Casein kinase I isoform delta (Homo sapiens) (UniProt P48730); test: Inhibition of recombinant human N-terminal GST-tagged CK1delta (1 to 415 residues) expressed in Escherichia coli assessed as remaining activity at 1 uM using RRKDLHDDEEDEAMSITA as substrate incubated for 30 mins in presence of [gamma-33P]ATP by filter binding method relative to control
[6] = target: Ribosomal protein S6 kinase alpha-5 (Homo sapiens) (UniProt O75582); conditions: Sf21, dose 1.0 µM, time 30.0 min
[7] = target: Fibroblast growth factor receptor 3 (Homo sapiens) (UniProt P22607); test: Inhibition of human FGFR3 at 1 uM using polyEY as substrate in presence of 33P-ATP by ProQinase assay
[8] = target: Ephrin type-B receptor 4 (Homo sapiens) (UniProt P54760); test: Inhibition of human EPHB4 at 1 uM using polyEY as substrate in presence of 33P-ATP by ProQinase assay
[9] = target: Ephrin type-B receptor 3 (Homo sapiens) (UniProt P54753); test: Inhibition of human EPHB3 at 1 uM using polyEY as substrate in presence of 33P-ATP by ProQinase assay
[10] = target: ALK tyrosine kinase receptor (Homo sapiens) (UniProt Q9UM73); test: Inhibition of human GST/His-tagged ALK at 1 uM using polyEY as substrate in presence of 33P-ATP by ProQinase assay
[11] = target: Serine/threonine-protein kinase VRK1 (Homo sapiens) (UniProt Q99986); test: Inhibition of human VRK1 at 1 uM using RBER-CHKtide as substrate in presence of 33P-ATP by ProQinase assay
[12] = target: Tyrosine-protein kinase ABL2 (Homo sapiens) (UniProt P42684); test: Inhibition of human ABL2 at 1 uM using poly(Ala,Glu,Lys,Tyr) as substrate in presence of 33P-ATP by ProQinase assay
[13] = target: Dual specificity tyrosine-phosphorylation-regulated kinase 4 (Homo sapiens) (UniProt Q9NR20); test: Inhibition of human DYRK4 at 1 uM using RBER-CHKtide as substrate in presence of 33P-ATP by ProQinase assay
[14] = target: Cyclin-dependent kinase 5/CDK5 activator 1 (Homo sapiens) (UniProt Q00535+Q15078); test: Inhibition of human CDK5/p35NCK at 1 uM using RBER-CHKtide as substrate in presence of 33P-ATP by ProQinase assay; type: protein-complex assay
[15] = target: Proto-oncogene tyrosine-protein kinase Src (Homo sapiens) (UniProt P12931); test: Inhibition of human GST/His-tagged SRC at 1 uM using PolyEY as substrate in presence of 33P-ATP by ProQinase assay
[16] = target: Receptor-interacting serine/threonine-protein kinase 2 (Homo sapiens) (UniProt O43353); test: Inhibition of human RIPK2 at 1 uM using RBER-CHKtide as substrate in presence of 33P-ATP by ProQinase assay
[17] = target: CDK6/cyclin D1 (Homo sapiens) (UniProt P24385+Q00534); test: Inhibition of human CDK6/CycD1 at 1 uM using RBER-CHKtide as substrate in presence of 33P-ATP by ProQinase assay; type: protein-complex assay
[18] = target: Serine/threonine-protein kinase tousled-like 1 (Homo sapiens) (UniProt Q9UKI8); test: Inhibition of human TLK1 at 1 uM using RB-CTF as substrate in presence of 33P-ATP by ProQinase assay
[19] = target: G protein-coupled receptor kinase 6 (Homo sapiens) (UniProt P43250); test: Inhibition of human GRK6 at 1 uM using casein as substrate in presence of 33P-ATP by ProQinase assay
[20] = target: Rhodopsin kinase GRK7 (Homo sapiens) (UniProt Q8WTQ7); test: Inhibition of human GRK7 at 1 uM using casein as substrate in presence of 33P-ATP by ProQinase assay
[21] = target: Inhibitor of nuclear factor kappa-B kinase subunit alpha (Homo sapiens) (UniProt O15111); test: Inhibition of human IKKalpha at 1 uM using RBER-CHKtide as substrate in presence of 33P-ATP by ProQinase assay
[22] = target: Casein kinase I isoform delta (Homo sapiens) (UniProt P48730); test: Inhibition of human CK1delta at 1 uM using casein as substrate in presence of 33P-ATP by ProQinase assay
[23] = target: Phosphatidylinositol 4-kinase beta (Homo sapiens, UniProt Q9UBF8); test: Inhibition of human PI4KB using PI as substrate by ADP-Glo assay
[24] = target: Phosphatidylinositol 4,5-bisphosphate 3-kinase catalytic subunit gamma isoform (Homo sapiens, UniProt P48736); test: Inhibition of human PIK3CG using PIP2/PS as substrate by ADP-Glo assay
[25] = target: Phosphatidylinositol 4-kinase type 2-beta (Homo sapiens, UniProt Q8TCG2); test: Inhibition of human PI4K2B using PI/PS as substrate by ADP-Glo assay
[26] = test system: U2OS; test: Inhibition of PI3K in human U2OS cells expressing FLAG-tagged SGK3 assessed as reduction in PRAS40 phosphorylation at T246 residues at 0.01 to 1 uM 1 hr by immunoblot analysis; type: cell-based; conditions: dose 0.01-1 µM
Outline: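 Flp-In T-REx U2OS cells were grown in McCoy medium with 10% FBS. Expression of C-terminally FLAG-tagged full-length SGK3 was induced with 0.01 mg/ml doxycycline for 24 h. Cells were treated with inhibitor for 1 h and lysed in phosphatase-inhibitor buffer. Lysates were cleared at 16000 g for 10 min at 4°C, protein was measured by Bradford, and phosphorylation was read by immunoblot with ECL detection.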

Casein kinase I isoform delta (Homo sapiens), sequence (P48730 whole entry, looked up, the tested form may be a part, canonical isoform): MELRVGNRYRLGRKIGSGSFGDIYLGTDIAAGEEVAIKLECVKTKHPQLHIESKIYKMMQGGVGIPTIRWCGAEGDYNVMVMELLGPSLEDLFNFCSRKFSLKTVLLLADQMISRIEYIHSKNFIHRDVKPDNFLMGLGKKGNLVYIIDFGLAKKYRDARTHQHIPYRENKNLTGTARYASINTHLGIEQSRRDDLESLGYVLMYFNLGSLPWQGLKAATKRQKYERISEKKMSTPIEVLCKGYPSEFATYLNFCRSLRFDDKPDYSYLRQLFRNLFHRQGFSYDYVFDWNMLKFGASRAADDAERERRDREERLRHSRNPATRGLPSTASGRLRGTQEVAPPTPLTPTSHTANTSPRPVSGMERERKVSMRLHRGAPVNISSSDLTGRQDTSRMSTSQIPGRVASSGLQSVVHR
Ephrin type-B receptor 3 (Homo sapiens), sequence (P54753 whole entry, the tested form may be a part): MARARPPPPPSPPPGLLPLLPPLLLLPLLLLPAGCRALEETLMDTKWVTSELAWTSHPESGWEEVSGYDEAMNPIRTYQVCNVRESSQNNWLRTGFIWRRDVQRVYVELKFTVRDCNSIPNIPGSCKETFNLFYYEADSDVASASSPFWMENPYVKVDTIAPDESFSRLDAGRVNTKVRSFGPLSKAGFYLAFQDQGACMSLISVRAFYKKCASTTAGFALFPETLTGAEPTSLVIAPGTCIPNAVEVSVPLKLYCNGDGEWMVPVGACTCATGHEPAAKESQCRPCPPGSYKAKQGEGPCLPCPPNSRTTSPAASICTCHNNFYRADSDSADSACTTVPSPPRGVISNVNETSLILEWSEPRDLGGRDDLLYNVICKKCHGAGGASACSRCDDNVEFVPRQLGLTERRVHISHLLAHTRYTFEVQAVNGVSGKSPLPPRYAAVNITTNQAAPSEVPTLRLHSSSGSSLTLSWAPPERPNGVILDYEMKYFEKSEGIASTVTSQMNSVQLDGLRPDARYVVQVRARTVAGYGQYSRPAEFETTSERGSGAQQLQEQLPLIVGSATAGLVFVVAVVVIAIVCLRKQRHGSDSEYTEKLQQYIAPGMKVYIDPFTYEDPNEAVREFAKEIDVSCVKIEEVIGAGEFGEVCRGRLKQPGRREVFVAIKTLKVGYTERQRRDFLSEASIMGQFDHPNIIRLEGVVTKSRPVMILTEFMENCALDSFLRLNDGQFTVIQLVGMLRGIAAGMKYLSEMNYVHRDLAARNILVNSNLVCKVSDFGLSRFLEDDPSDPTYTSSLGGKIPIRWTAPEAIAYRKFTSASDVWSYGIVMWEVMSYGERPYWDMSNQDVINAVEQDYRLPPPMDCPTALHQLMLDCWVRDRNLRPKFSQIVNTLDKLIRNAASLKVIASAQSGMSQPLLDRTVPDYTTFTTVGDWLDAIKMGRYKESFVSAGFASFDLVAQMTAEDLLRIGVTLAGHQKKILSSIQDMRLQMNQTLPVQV
MAP/microtubule affinity-regulating kinase 3 (Homo sapiens), sequence (P27448 whole entry, looked up, the tested form may be a part, canonical isoform): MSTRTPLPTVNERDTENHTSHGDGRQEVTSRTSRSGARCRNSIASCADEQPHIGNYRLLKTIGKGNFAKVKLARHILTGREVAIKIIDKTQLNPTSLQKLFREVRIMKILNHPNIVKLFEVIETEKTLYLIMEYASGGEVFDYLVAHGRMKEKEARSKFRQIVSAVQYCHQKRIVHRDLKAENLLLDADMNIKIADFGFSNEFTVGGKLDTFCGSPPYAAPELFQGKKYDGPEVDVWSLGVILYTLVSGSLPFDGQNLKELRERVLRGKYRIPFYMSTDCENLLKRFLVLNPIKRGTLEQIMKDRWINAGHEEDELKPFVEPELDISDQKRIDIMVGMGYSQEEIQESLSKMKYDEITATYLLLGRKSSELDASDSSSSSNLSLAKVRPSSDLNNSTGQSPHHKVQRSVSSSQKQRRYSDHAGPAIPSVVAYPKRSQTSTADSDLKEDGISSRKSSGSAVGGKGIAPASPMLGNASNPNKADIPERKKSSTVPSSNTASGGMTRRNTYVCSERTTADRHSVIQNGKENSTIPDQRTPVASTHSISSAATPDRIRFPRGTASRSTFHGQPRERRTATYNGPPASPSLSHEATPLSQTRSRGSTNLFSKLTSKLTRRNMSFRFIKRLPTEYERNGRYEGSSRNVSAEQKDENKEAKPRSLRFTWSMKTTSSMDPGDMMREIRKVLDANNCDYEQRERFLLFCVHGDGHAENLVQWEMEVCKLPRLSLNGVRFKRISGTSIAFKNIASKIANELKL
Fibroblast growth factor receptor 3 (Homo sapiens), sequence (P22607 23-806 limits assumed): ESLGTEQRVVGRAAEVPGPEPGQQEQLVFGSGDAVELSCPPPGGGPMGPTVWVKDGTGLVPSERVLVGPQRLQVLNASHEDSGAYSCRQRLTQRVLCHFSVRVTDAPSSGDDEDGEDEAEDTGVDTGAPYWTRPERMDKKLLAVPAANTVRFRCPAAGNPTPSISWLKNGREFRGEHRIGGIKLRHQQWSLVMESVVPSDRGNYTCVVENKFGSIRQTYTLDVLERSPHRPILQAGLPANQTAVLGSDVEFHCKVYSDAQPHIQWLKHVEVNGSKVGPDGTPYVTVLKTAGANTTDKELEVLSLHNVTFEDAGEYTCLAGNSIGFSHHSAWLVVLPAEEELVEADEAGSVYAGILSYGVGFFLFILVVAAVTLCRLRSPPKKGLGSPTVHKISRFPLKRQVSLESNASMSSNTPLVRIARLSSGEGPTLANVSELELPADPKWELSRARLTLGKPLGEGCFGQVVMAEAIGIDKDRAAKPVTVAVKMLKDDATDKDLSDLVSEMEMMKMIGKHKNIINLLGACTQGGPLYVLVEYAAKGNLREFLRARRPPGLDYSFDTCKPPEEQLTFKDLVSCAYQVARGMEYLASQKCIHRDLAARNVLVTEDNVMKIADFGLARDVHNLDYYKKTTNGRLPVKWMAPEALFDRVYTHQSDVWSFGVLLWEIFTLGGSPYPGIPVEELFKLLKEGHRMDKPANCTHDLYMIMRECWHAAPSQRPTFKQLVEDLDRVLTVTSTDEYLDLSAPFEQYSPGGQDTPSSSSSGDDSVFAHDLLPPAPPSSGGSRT
G protein-coupled receptor kinase 6 (Homo sapiens), sequence (P43250 whole entry, looked up): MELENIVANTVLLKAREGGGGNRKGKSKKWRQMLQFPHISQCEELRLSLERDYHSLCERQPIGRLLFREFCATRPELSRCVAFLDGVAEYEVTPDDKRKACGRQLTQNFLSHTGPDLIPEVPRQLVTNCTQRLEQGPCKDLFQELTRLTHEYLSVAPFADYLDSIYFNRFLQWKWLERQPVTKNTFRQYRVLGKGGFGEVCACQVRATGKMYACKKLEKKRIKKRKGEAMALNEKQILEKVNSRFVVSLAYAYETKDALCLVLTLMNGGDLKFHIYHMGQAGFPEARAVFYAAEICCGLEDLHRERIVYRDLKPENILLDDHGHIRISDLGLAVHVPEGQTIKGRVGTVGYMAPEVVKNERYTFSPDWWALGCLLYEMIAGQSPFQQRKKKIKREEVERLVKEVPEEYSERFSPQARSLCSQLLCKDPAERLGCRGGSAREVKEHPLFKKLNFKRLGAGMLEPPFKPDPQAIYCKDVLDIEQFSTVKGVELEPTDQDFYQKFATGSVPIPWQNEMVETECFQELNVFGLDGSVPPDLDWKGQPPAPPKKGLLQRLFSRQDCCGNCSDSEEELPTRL
Dual specificity tyrosine-phosphorylation-regulated kinase 4 (Homo sapiens), sequence (Q9NR20 whole entry): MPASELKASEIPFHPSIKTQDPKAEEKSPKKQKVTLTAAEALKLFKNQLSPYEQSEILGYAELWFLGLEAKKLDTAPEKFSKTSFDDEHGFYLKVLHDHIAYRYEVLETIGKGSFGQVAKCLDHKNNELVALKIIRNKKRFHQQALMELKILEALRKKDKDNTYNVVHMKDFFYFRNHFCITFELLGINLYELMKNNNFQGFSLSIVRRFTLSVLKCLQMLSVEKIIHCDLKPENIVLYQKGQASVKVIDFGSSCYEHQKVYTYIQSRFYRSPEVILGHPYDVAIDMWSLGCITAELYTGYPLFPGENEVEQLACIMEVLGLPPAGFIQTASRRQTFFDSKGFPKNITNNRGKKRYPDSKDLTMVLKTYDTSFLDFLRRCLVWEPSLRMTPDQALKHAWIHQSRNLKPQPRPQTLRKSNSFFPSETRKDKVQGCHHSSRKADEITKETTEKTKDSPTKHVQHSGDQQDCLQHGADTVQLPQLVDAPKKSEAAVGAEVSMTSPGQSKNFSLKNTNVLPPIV
Phosphatidylinositol 4-kinase type 2-beta, sequence (Q8TCG2 whole entry): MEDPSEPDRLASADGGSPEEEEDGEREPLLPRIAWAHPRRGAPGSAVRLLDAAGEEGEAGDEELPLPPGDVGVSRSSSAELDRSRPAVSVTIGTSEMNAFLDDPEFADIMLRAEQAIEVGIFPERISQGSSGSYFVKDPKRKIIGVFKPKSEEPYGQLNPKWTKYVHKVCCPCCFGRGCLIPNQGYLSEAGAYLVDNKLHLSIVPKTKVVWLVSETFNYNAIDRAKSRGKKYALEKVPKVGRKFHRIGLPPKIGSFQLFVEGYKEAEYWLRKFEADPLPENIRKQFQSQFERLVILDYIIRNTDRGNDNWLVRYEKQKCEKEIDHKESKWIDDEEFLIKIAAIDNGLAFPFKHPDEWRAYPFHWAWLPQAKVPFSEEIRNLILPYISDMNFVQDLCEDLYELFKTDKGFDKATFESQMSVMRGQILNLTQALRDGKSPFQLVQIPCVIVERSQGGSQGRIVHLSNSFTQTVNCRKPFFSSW
Serine/threonine-protein kinase VRK1 (Homo sapiens), sequence (Q99986 whole entry): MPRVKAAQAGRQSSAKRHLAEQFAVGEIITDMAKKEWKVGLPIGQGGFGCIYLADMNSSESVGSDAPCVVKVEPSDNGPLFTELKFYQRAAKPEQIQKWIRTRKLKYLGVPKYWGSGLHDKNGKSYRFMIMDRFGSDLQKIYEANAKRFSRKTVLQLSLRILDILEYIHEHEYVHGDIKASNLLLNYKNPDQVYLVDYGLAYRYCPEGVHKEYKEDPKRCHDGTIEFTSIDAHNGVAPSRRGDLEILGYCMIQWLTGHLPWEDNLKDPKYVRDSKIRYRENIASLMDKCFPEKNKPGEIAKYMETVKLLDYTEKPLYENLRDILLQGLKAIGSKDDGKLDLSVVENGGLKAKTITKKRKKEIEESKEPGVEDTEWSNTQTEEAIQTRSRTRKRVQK

CC(C)(O)CNc1ncc(-c2ccnc(Nc3ccnc(Cl)c3)n2)c(CC2CC2)n1
> 10 µM: IC50 [23] | IC50 [24] | IC50 [25]
inactive: inhibition [7] | inhibition [8] | inhibition [9] | inhibition [10] | inhibition [11] | inhibition [12] | inhibition [13] | inhibition [14] | inhibition [15] | inhibition [16] | inhibition [17] | inhibition [18] | inhibition [19] | inhibition [20] | inhibition [21] | inhibition [22] | inhibition [26]
111%: Activity [2]
109%: Activity [4]
125%: Activity [1]
105%: Activity [5] | Activity [6]
110%: Activity [3]
